The text below walks through data of ChEMBL document CHEMBL1137433, “Synthesis and antibacterial evaluation of ureides of Baylis-Hillman derivatives” (2006).

For orientation: MIC means the lowest concentration that inhibits growth of the organism. High values mean a less susceptible organism, low ones a more susceptible organism.

≈ marks a conversion by molar mass, not a printed value. A value given as a limit tells only on which side of the number the result lay.

Holding throughout (assay type): functional
One experiment deals with Staphylococcus aureus. The experiment can be described thus: Antibacterial activity against Staphylococcus aureus. The essentials:
(§1)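 Broth microdilution MIC in Mueller Hinton broth, 96-well plates. Strains from departmental collection, kept on nutrient agar slants at 37 °C, purity checked before testing. Starting inoculum 1–5 · 10³ cells/ml. Plates incubated 24 h at 37 °C in a moist chamber, then absorbance read at 492 nm. MIC taken as 90% growth inhibition relative to growth control.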

A further experiment relates to Enterococcus faecalis. In words: Antibacterial activity against Streptococcus faecalis. The essentials: as §1
A further experiment deals with Klebsiella pneumoniae. The experiment can be described thus: Antibacterial activity against Klebsiella pneumoniae. The essentials:
as §1

A further experiment has as its system Pseudomonas aeruginosa. The experiment can be described thus: Antibacterial activity against Pseudomonas aeruginosa. The essentials: as §1
For another experiment, the system named is Escherichia coli. The experiment can be described thus: Antibacterial activity against Escherichia coli. In short, it runs like this:
as §1

As for `N=c1c(Cc2ccccc2)c[nH]c(=O)n1-c1ccc(Cl)c(Cl)c1`, the MIC with Staphylococcus aureus, in the experiment on Enterococcus faecalis, with Klebsiella pneumoniae, against Pseudomonas aeruginosa and against Escherichia coli was 50 µg/mL (≈ 144 µM) each time.
Take `N#C/C(=C/c1cccs1)CNC(=O)Nc1ccc(Cl)cc1Cl`: the MIC with Staphylococcus aureus, with Enterococcus faecalis, against Klebsiella pneumoniae, in the experiment on Pseudomonas aeruginosa and against Escherichia coli was above 50 µg/mL each time.
Take `N#C/C(=C/c1ccccc1Cl)CNC(=S)Nc1ccccc1`: the MIC in the experiment with Staphylococcus aureus, in the experiment on Enterococcus faecalis, in the experiment on Klebsiella pneumoniae, against Pseudomonas aeruginosa and in the experiment on Escherichia coli was above 50 µg/mL in each case.
`Cc1ccc(-n2c(=O)[nH]cc(Cc3ccccc3Cl)c2=N)cc1Cl`: the MIC in the experiment on Staphylococcus aureus is 50 µg/mL (≈ 139 µM); in the experiment with Enterococcus faecalis, 50 µg/mL (≈ 139 µM); in the experiment with Klebsiella pneumoniae it was above 50 µg/mL; against Pseudomonas aeruginosa, 50 µg/mL (≈ 139 µM); in the experiment on Escherichia coli, 50 µg/mL (≈ 139 µM).
Consider `N#C/C(=C/c1ccccc1Cl)CNC(=O)Nc1ccc(Cl)cc1`, for which the MIC with Staphylococcus aureus, against Enterococcus faecalis, in the experiment with Klebsiella pneumoniae, in the experiment with Pseudomonas aeruginosa and against Escherichia coli was above 50 µg/mL in each case.
Consider `N=c1c(Cc2ccccc2Cl)c[nH]c(=O)n1-c1ccc(Cl)c(Cl)c1`, for which the MIC in the experiment on Staphylococcus aureus is above 50 µg/mL; against Enterococcus faecalis, 50 µg/mL (≈ 131 µM); with Klebsiella pneumoniae it was above 50 µg/mL; in the experiment with Pseudomonas aeruginosa it was above 50 µg/mL; against Escherichia coli, 50 µg/mL (≈ 131 µM).
As for `N=c1c(Cc2ccc(Cl)c(Cl)c2)c[nH]c(=O)n1-c1ccc(Cl)cc1`, the MIC against Staphylococcus aureus, in the experiment on Enterococcus faecalis, against Klebsiella pneumoniae, against Pseudomonas aeruginosa and with Escherichia coli was above 50 µg/mL each time.
For `N=c1c(Cc2ccccc2Cl)c[nH]c(=O)n1-c1ccc(Cl)cc1Cl`, the MIC with Staphylococcus aureus was above 50 µg/mL; against Enterococcus faecalis it was above 50 µg/mL; against Klebsiella pneumoniae it was 50 µg/mL (≈ 131 µM); in the experiment with Pseudomonas aeruginosa, above 50 µg/mL; in the experiment on Escherichia coli it was above 50 µg/mL.
For `N=c1c(Cc2ccccc2)c[nH]c(=O)n1-c1ccc(Cl)cc1Cl`, the MIC against Staphylococcus aureus was found to be 50 µg/mL (≈ 144 µM); with Enterococcus faecalis, 25 µg/mL (≈ 72.2 µM); in the experiment with Klebsiella pneumoniae it was 50 µg/mL (≈ 144 µM); against Pseudomonas aeruginosa, 50 µg/mL (≈ 144 µM); against Escherichia coli it was 50 µg/mL (≈ 144 µM).
`N#C/C(=C/c1ccc(Cl)c(Cl)c1)CNC(=S)Nc1ccccc1`: the MIC with Staphylococcus aureus amounted to 1.56 µg/mL (≈ 4.31 µM); with Enterococcus faecalis, 3.12 µg/mL (≈ 8.61 µM); against Klebsiella pneumoniae, 3.12 µg/mL (≈ 8.61 µM); with Pseudomonas aeruginosa, 25 µg/mL (≈ 69 µM); in the experiment with Escherichia coli, 1.56 µg/mL (≈ 4.31 µM).
Turning to `Nc1c(Cc2ccc(Cl)c(Cl)c2)cnc(=S)n1-c1ccccc1`, the MIC in the experiment on Staphylococcus aureus is above 50 µg/mL; in the experiment with Enterococcus faecalis, 25 µg/mL (≈ 69 µM); with Klebsiella pneumoniae, 50 µg/mL (≈ 138 µM); with Pseudomonas aeruginosa, above 50 µg/mL; in the experiment with Escherichia coli, above 50 µg/mL.
For `N#C/C(=C/c1cccs1)CNC(=O)Nc1ccc(Cl)cc1`, the MIC against Staphylococcus aureus, with Enterococcus faecalis, with Klebsiella pneumoniae, against Pseudomonas aeruginosa and in the experiment with Escherichia coli was above 50 µg/mL each time.
As for `COC(c1ccccc1)C(C#N)CN(Cc1ccccc1)C(=O)Nc1ccc(Cl)c(Cl)c1` (centres undefined), the MIC against Staphylococcus aureus was found to be 3.12 µg/mL (≈ 6.66 µM); against Enterococcus faecalis, 6.25 µg/mL (≈ 13.3 µM); in the experiment on Klebsiella pneumoniae, 3.12 µg/mL (≈ 6.66 µM); against Pseudomonas aeruginosa it was 50 µg/mL (≈ 107 µM); with Escherichia coli, 3.12 µg/mL (≈ 6.66 µM).
Regarding `N#C/C(=C/c1ccc(Cl)c(Cl)c1)CNC(=O)Nc1ccc(Cl)cc1`, the MIC in the experiment on Staphylococcus aureus, in the experiment on Enterococcus faecalis, against Klebsiella pneumoniae, in the experiment with Pseudomonas aeruginosa and against Escherichia coli was above 50 µg/mL each time.
In the case of `N#CC(CN(Cc1ccccc1)C(=O)Nc1ccc(Cl)c(Cl)c1)C(O)c1ccccc1` (centres undefined), the MIC with Staphylococcus aureus, against Enterococcus faecalis, in the experiment with Klebsiella pneumoniae, in the experiment on Pseudomonas aeruginosa and with Escherichia coli was above 50 µg/mL in each case.
For the molecule `CC1(C)S[C@@H]2[C@H](NC(=O)[C@H](N)c3ccccc3)C(=O)N2[C@H]1C(=O)O` [AMPICILLIN], the MIC against Staphylococcus aureus is 0.09 µg/mL (≈ 0.258 µM); against Enterococcus faecalis it was 0.02 µg/mL (≈ 0.0572 µM); in the experiment on Klebsiella pneumoniae, 0.01 µg/mL (≈ 0.0286 µM); with Pseudomonas aeruginosa, 50 µg/mL (≈ 143 µM).
